This is a sample that favours compounds with a hit; in the whole collection about 2.1% have one here.
CRFR2-BP antag – CRF-BP/CRF-R2 complex antagonism | HEK293 CRF-R2/CRF-BP, CRF-induced calcium fluorescence | inhibition, % at 11.8 µM | 0.59% of 350,000 active;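 active means inhibition of the ligand-induced calcium signal above about 50% at the single tested concentration, limit read from the data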
CRFR2-BP ag – CRF-BP/CRF-R2 complex agonism. HEK293 CRF-R2/CRF-BP, calcium dye fluorescence (FLIPR); percent of saturating CRF peptide response. activation, % at 13.2 µM. 0.46% of 350,000 active;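 active means activation of at least 50%, plus an integration ratio under a set limit after plate pattern correction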;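 further: plate controls were neutral control wells without compound for no effect and CRF at EC100 for full effect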
zfTRPN1 agonist – agonists of zebrafish TRPN1 channel; HEK293 zebrafish TRPN1-YFP, Fluo-8 calcium fluorescence; 100% = response to 87 µM carbachol; activation, % at 3 µM; 0.18% of 220,000 active; AID 1424;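 active means activation above its plate's cutoff, the mean activation of test wells on that plate plus 3 SD, cut at about 19% in these data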;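 further: 0% = DMSO alone and 100% = 87 µM carbachol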
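Control set: carbachol 87 µM as high control, DMSO as low control; system: HEK293 stable line with zebrafish TRPN1-YFP; read-out: % activation versus carbachol response; detection: intracellular calcium fluorescence with Fluo-8; doses: single test compound dose, 3 µM nominal, 0.3% DMSO; schedule: dye 1 h 37 °C plus 30 min RT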
TRPML3 ag – human mucolipin-3 channel agonism; Q8TDD5; HEK293 TRPML3-YFP, Fluo-8 calcium fluorescence; 100% = the carbachol control signal; AID 1448; activation, % at 3 µM; 0.29% of 220,000 active;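 active means activation above its plate's cutoff, the mean activation of the plate's test wells plus 3 SD, cut at about 12% in these data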;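 further: 0% = DMSO only wells and 100% = carbachol wells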
Target sequence (Q8TDD5 whole entry, looked up): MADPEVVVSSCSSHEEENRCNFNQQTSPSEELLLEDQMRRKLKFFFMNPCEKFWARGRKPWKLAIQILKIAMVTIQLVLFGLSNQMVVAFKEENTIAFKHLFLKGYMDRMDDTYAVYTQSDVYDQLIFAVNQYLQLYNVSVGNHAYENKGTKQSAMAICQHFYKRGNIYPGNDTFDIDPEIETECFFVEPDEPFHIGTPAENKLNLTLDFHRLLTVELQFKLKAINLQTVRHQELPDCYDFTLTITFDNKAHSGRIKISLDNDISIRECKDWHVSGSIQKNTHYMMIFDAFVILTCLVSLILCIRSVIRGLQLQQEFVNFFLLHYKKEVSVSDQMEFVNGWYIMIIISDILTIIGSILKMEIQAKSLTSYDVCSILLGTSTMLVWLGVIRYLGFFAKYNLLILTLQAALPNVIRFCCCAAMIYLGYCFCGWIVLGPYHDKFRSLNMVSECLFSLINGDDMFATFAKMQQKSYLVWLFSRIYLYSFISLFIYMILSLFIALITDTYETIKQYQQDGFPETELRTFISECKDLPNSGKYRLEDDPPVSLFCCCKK
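Test system – HEK293 line with stable expression of human TRPML3-YFP channel · Control set – carbachol 87 µM final as high control (100%), DMSO as low control (0%) · Signal – Fluo-8 calcium dye fluorescence, ex 470-495, em 515-575 nm · Incubation – 1-h 37 °C dye load, 5-s basal, 120-s post-compound reads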
IMP-1 inhibitor – inhibitors of Pseudomonas aeruginosa IMP-1 metallo-beta-lactamase | inhibition, % at 5.6 µM | purified IMP-1, nitrocefin hydrolysis, epi-absorbance fluorescence | 0.45% of 290,000 active;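 active means inhibition above the mean plus 3 SD of all compounds in the same screening run, cut at about 4.5% in these data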;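 further: 0% = IMP-1 with DMSO and 100% = DMSO wells lacking enzyme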
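Material – recombinant IMP-1 enzyme, purified · Amount – IMP-1 0.2 nM before substrate addition · Medium – HEPES buffer pH 7.1 with ZnSO4 and Brij 35 · Timing – 25 °C, 15 min preincubation, 25 min reaction · Measured by – plate fluorescence quenching by hydrolysis product, ex 480/em 530 nm · Read-out – percent enzyme inhibition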
VIM-2 inhibitor – inhibitors of Pseudomonas aeruginosa VIM-2 metallo-beta-lactamase; purified VIM-2, nitrocefin hydrolysis, epi-absorbance fluorescence; 0.89% of 290,000 active; inhibition, % at 5.6 µM;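 active means inhibition above the mean of all tested compounds plus 3 SD, cutoff set per screening run, cut at about 7.5% in these data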;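 further: red hydrolysis product quenches plate fluorescence so inhibitors raise well fluorescence; 0% = enzyme with DMSO and 100% = DMSO without enzyme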
* hit, by the source's call; / = not tested or not shown.

SMILES	CRFR2-BP antag	CRFR2-BP ag	zfTRPN1 agonist	TRPML3 ag	IMP-1 inhibitor	VIM-2 inhibitor
COc1cccc(CNC(=O)Cc2ccc(-c3ccccc3)cc2)c1	3.1	5.2	/	/	19.5*	-1.1
CC(=C\C(=O)O)/C(=C\c1cccc2ccccc12)C(=O)O	8.6	-0.2	0.7	0.5	-1.3	-3.3
Cc1cccc(-n2c(SCc3cc(=O)n4ccsc4n3)nc3ccccc32)c1	-32.3	2.6	-1.5	-0.9	5.0*	-0.6
O=c1c(NCCc2ccc(Cl)cc2)c(-c2ccccc2)c1=O	1.9	-0.5	/	/	1.6	-1.3
O=C(Cn1nnc(-c2ccccc2F)n1)Nc1ccc(S(=O)(=O)NC2CCCC2)cc1	-14.1	6.2	-0.4	-1.0	5.0*	1.0
CN1CCN(CC(=O)n2c3c(c4ccccc42)CCCC3)CC1	-6.3	0.5	0.6	0.6	2.1	9.9*
COC(=O)C1=C(C)N(C)C(C)=C(C(=O)OC)C1c1ccc(F)c(Br)c1	54.8*	-7.7	-3.0	-1.5	-4.7	-3.5
Cc1cc(Nc2ccc3c(c2)OCCO3)c2cc(Cl)ccc2n1	10.1	-0.2	-2.4	-0.7	0.4	8.2*
O=C(Nc1ccccn1)NC1CCCCC1	-0.6	2.2	-0.1	0.4	4.7*	1.2
CCOc1ccc(S(=O)(=O)N2CCCC2)c2ccccc12	11.6	-1.1	/	/	/	/
CC(OC(=O)c1ccc2ncsc2c1)C(=O)N(C)C1CCCCC1 (centres undefined)	16.7	-1.0	/	/	/	/
CC(C)CC1NC(=O)N(CC(=O)Nc2ccc(OCc3ccccc3)cc2)C1=O (centres undefined)	-18.4	1.2	/	/	/	/
CC(CCN1CCN=C1Nc1ccccc1)c1ccccc1 (centres undefined)	1.8	-0.9	/	/	-2.4	-2.7
COc1ccc(O)c(C(=O)c2cnc3c(c2)c(=O)[nH]c(=O)n3C)c1	1.7	-5.5	-1.6	-0.3	-1.4	1.6
CN(C)c1ccc(/C=C/c2cc[n+]([O-])cc2)cc1	/	/	14.8	11.9*	6.4*	2.1
O=C(NCc1cccs1)c1ccc(CS(=O)Cc2cccc(Cl)c2)o1 (centres undefined)	57.5*	-1.1	/	/	-1.1	-2.2
CCOC(=O)c1c(CSc2ccccc2)oc2ccc(O)cc12	-15.3	-0.6	-3.7	1.7	-1.2	-3.0
COc1ccc(Nc2cc(C)nc3ccc(OC)cc23)cc1	3.9	-1.7	/	/	-0.6	10.6*
NC(=O)[C@@H]1CCCNc2c(I)cc([N+](=O)[O-])cc2C(=O)N[C@@H](CCCN=C(N)N)C(=O)N[C@@H](CCCN=C(N)N)C(=O)N1	/	/	0.6	0.6	11.6*	-0.3
COC(=O)c1cc(S(=O)(=O)N(C)C2CCCCC2)oc1C	15.9	-0.2	-1.7	4.5	-1.9	-2.8
COc1cc2c(cc1OC)C(=O)N1[C@H]3c4ccccc4OC[C@@H]3[C@H](c3ccccc3)[C@]1(C)C(=O)N2	15.1	-0.1	/	/	/	/
COc1ccc(NC(=O)CN2C(=O)NC(C)(C3CC3)C2=O)c(OC)c1 (centres undefined)	8.7	-1.4	/	/	/	/
CCOc1ccc(S(=O)(=O)N(C)C2CCCCC2)cc1	-0.2	-0.1	/	/	-1.0	-0.4
CCCN1CCc2c(sc(NC(=S)NC(=O)c3ccccc3)c2C#N)C1	-177.6	148.0*	4.0	4.4	-0.3	-0.2
Cc1cc(C)n2nc(C(=O)OCC(=O)N(CC(C)C)C3CCS(=O)(=O)C3)nc2n1 (centres undefined)	-1.1	-2.3	/	/	/	/
SMILES	CRFR2-BP antag	CRFR2-BP ag	zfTRPN1 agonist	TRPML3 ag	IMP-1 inhibitor	VIM-2 inhibitor
Cn1c(=O)c2cc3ccc(Cl)cc3nc2n(C)c1=O	52.2*	-0.8	0.0	0.9	-2.1	-0.5
Cc1ccc(S(=O)(=O)N2CCCCC2)cc1C(=O)N(CCc1ccccc1)Cc1ccccc1	67.0*	3.8	/	/	/	/
CC(=O)c1ccc(S(=O)(=O)Nc2ccc(C(=O)NCC(c3cccs3)N3CCOCC3)cc2)cc1 (centres undefined)	4.9	0.7	/	/	/	/
Cc1ccc(S(=O)(=O)N2CCOCC2)cc1C(=O)NC1CCN(Cc2ccccc2)CC1	56.3*	2.8	/	/	/	/
CCc1nc(NCc2ccccc2)c(C#N)c2c1CCCC2	-13.7	-0.1	1.7	0.6	-3.2	-2.9
COc1ccc(S(=O)(=O)N(C)C[C@H]2Oc3c(NC(=O)Nc4c(C)noc4C)cccc3C(=O)N([C@H](C)CO)C[C@@H]2C)cc1	10.3	1.9	/	/	/	/
O=C(CSc1ccccc1)NN1C(=O)c2ccccc2C1=O	122.5*	-2.2	0.4	-0.1	-3.8	-3.0
